How the values were obtained:
[1] = test system: NCI-H460; assay: Antiproliferative activity against human NCI-H460 cells assessed as cell growth inhibition at 10 uM incubated for 48 hrs by SRB assay relative to control; assay type: functional; settings: read-out: GI
[2] = test system: NCI-H522; assay: Antiproliferative activity against human NCI-H522 cells assessed as cell growth inhibition at 10 uM incubated for 48 hrs by SRB assay relative to control; assay type: functional; settings: read-out: GI
Outline: (§1)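 Cells plated in 96-well plates at […] cells/well and preincubated 24 h at 37 °C, 5% CO2. Time-zero plates were TCA-fixed. Compound was diluted in medium with 50 µg/mL gentamicin and cells exposed for 48 h. Adherent cells fixed with 10% final TCA; suspension cells with 16% final TCA. Plates stained with 0.4% SRB in 1% acetic acid, dye solubilized in 10 mM Trizma, absorbance read at 515 nm. Percent growth calculated against time-zero and control.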

[3] = test system: HCC 2998; assay: Antiproliferative activity against human HCC 2998 cells assessed as cell growth inhibition at 10 uM incubated for 48 hrs by SRB assay relative to control; assay type: functional; settings: read-out: GI
[4] = test system: HT-29; assay: Antiproliferative activity against human HT-29 cells assessed as cell growth inhibition at 10 uM incubated for 48 hrs by SRB assay relative to control; assay type: functional; settings: read-out: GI; outline: as §1
[5] = test system: SF-539; assay: Antiproliferative activity against human SF-539 cells assessed as cell growth inhibition at 10 uM incubated for 48 hrs by SRB assay relative to control; assay type: functional; settings: read-out: GI; outline: as §1
[6] = test system: SNB-19; assay: Antiproliferative activity against human SNB-19 cells assessed as cell growth inhibition at 10 uM incubated for 48 hrs by SRB assay relative to control; assay type: functional; settings: read-out: GI
Outline: (§2)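 Cells pre-incubated 24 h at 37°C, 5% CO2, then exposed to compound (DMSO stock diluted in medium with 50 µg/mL gentamicin) for 48 h. Adherent cells fixed with cold TCA (final 10%, 60 min, 4°C); suspension cells fixed with 16% TCA final. Stained with 0.4% SRB in 1% acetic acid for 10 min, dye solubilized in 10 mM Trizma base, absorbance read at 515 nm. Growth calculated against time-zero and untreated control plates.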

[7] = test system: SNB-75; assay: Antiproliferative activity against human SNB-75 cells assessed as cell growth inhibition at 10 uM incubated for 48 hrs by SRB assay relative to control; assay type: functional; settings: read-out: GI; outline: as §2
[8] = test system: U-251; assay: Antiproliferative activity against human U-251 cells assessed as cell growth inhibition at 10 uM incubated for 48 hrs by SRB assay relative to control; assay type: functional; settings: read-out: GI; outline: as §2
[9] = test system: M14; assay: Antiproliferative activity against human M14 cells assessed as cell growth inhibition at 10 uM incubated for 48 hrs by SRB assay relative to control; assay type: functional; settings: read-out: GI; outline: as §1
[10] = test system: SK-MEL-5; assay: Antiproliferative activity against human SK-MEL-5 cells assessed as cell growth inhibition at 10 uM incubated for 48 hrs by SRB assay relative to control; assay type: functional; settings: read-out: GI; outline: as §1
[11] = test system: UACC-257; assay: Antiproliferative activity against human UACC-257 cells assessed as cell growth inhibition at 10 uM incubated for 48 hrs by SRB assay relative to control; assay type: functional; settings: read-out: GI; outline: as §2
[12] = test system: OVCAR-4; assay: Antiproliferative activity against human OVCAR-4 cells assessed as cell growth inhibition at 10 uM incubated for 48 hrs by SRB assay relative to control; assay type: functional; settings: read-out: GI
[13] = test system: 786-0; assay: Antiproliferative activity against human 786-0 cells assessed as cell growth inhibition at 10 uM incubated for 48 hrs by SRB assay relative to control; assay type: functional; settings: read-out: GI
[14] = test system: RXF 393; assay: Antiproliferative activity against human RXF 393 cells assessed as cell growth inhibition at 10 uM incubated for 48 hrs by SRB assay relative to control; assay type: functional; settings: read-out: GI; outline: as §1
[15] = test system: SN12C; assay: Antiproliferative activity against human SN12C cells assessed as cell growth inhibition at 10 uM incubated for 48 hrs by SRB assay relative to control; assay type: functional; settings: read-out: GI
[16] = test system: MCF7; assay: Antiproliferative activity against human MCF7 cells assessed as cell growth inhibition at 10 uM incubated for 48 hrs by SRB assay relative to control; assay type: functional; settings: read-out: GI
[17] = test system: Hs-578T; assay: Antiproliferative activity against human Hs-578T cells assessed as cell growth inhibition at 10 uM incubated for 48 hrs by SRB assay relative to control; assay type: functional; settings: read-out: GI; outline: as §1
[18] = test system: BT-549; assay: Antiproliferative activity against human BT-549 cells assessed as cell growth inhibition at 10 uM incubated for 48 hrs by SRB assay relative to control; assay type: functional; settings: read-out: GI
[19] = test system: T47D; assay: Antiproliferative activity against human T47D cells assessed as cell growth inhibition at 10 uM incubated for 48 hrs by SRB assay relative to control; assay type: functional; settings: read-out: GI; outline: as §2
[20] = test system: NCI-H23; assay: Antiproliferative activity against human NCI-H23 cells assessed as cell growth inhibition at 10 uM incubated for 48 hrs by SRB assay relative to control; assay type: functional; settings: read-out: GI
[21] = test system: NCI-H226; assay: Antiproliferative activity against human NCI-H226 cells assessed as cell growth inhibition at 10 uM incubated for 48 hrs by SRB assay relative to control; assay type: functional; settings: read-out: GI; outline: as §1
[22] = test system: EKVX; assay: Antiproliferative activity against human EKVX cells assessed as cell growth inhibition at 10 uM incubated for 48 hrs by SRB assay relative to control; assay type: functional; settings: read-out: GI
[23] = test system: MOLT-4; assay: Antiproliferative activity against human MOLT-4 cells assessed as cell growth inhibition at 10 uM incubated for 48 hrs by SRB assay relative to control; assay type: functional; settings: read-out: GI
[24] = test system: K562; assay: Antiproliferative activity against human K562 cells assessed as cell growth inhibition at 10 uM incubated for 48 hrs by SRB assay relative to control; assay type: functional; settings: read-out: GI
[25] = test system: CCRF-CEM; assay: Antiproliferative activity against human CCRF-CEM cells assessed as cell growth inhibition at 10 uM incubated for 48 hrs by SRB assay relative to control; assay type: functional; settings: read-out: GI; outline: as §1
[26] = Cytotoxicity against human MCF-10A cells assessed as cell growth inhibition incubated for 72 hrs by MTT assay
[27] = test system: MDA-MB-468; assay: Cytotoxicity against human MDA-MB-468 cells assessed as cell growth inhibition incubated for 72 hrs by MTT assay; assay type: functional, cell-based; settings: MDA-MB-468, 72 h
[28] = test system: T47D; assay: Cytotoxicity against human T47D cells assessed as cell growth inhibition incubated for 72 hrs by MTT assay; assay type: functional, cell-based
[29] = Selectivity index, ratio of IC50 for human MCF-10A cells to IC50 for human MDA-MB-468 cells; settings: MCF-10A cells versus MDA-MB-468 cells
[30] = Selectivity index, ratio of IC50 for human MCF-10A cells to IC50 for human T47D cells; settings: MCF-10A cells versus T47D cells
[31] = target: Vascular endothelial growth factor receptor 2 (Homo sapiens, UniProt P35968); assay: Inhibition of VEGFR-2 (unknown origin) incubated for 45 mins by Kinase-Glo Max assay
[32] = test system: MDA-MB-468; assay: Induction of cell cycle arrest in human MDA-MB-468 cells assessed as accumulation of cells at G0 to G1 phase at IC50 incubated for 24 hrs by RNase/PI staining based flow cytometry (reference value: 59.02 %); assay type: functional
[33] = test system: MDA-MB-468; assay: Induction of cell cycle arrest in human MDA-MB-468 cells assessed as accumulation of cells at S phase at IC50 incubated for 24 hrs by RNase/PI staining based flow cytometry (reference value: 24.85 %); assay type: functional
[34] = test system: MDA-MB-468; assay: Induction of cell cycle arrest in human MDA-MB-468 cells assessed as fold increase in cell population at S phase at IC50 incubated for 24 hrs by RNase/PI staining based flow cytometry relative to control; assay type: functional

Chain of Vascular endothelial growth factor receptor 2 (P35968 whole entry): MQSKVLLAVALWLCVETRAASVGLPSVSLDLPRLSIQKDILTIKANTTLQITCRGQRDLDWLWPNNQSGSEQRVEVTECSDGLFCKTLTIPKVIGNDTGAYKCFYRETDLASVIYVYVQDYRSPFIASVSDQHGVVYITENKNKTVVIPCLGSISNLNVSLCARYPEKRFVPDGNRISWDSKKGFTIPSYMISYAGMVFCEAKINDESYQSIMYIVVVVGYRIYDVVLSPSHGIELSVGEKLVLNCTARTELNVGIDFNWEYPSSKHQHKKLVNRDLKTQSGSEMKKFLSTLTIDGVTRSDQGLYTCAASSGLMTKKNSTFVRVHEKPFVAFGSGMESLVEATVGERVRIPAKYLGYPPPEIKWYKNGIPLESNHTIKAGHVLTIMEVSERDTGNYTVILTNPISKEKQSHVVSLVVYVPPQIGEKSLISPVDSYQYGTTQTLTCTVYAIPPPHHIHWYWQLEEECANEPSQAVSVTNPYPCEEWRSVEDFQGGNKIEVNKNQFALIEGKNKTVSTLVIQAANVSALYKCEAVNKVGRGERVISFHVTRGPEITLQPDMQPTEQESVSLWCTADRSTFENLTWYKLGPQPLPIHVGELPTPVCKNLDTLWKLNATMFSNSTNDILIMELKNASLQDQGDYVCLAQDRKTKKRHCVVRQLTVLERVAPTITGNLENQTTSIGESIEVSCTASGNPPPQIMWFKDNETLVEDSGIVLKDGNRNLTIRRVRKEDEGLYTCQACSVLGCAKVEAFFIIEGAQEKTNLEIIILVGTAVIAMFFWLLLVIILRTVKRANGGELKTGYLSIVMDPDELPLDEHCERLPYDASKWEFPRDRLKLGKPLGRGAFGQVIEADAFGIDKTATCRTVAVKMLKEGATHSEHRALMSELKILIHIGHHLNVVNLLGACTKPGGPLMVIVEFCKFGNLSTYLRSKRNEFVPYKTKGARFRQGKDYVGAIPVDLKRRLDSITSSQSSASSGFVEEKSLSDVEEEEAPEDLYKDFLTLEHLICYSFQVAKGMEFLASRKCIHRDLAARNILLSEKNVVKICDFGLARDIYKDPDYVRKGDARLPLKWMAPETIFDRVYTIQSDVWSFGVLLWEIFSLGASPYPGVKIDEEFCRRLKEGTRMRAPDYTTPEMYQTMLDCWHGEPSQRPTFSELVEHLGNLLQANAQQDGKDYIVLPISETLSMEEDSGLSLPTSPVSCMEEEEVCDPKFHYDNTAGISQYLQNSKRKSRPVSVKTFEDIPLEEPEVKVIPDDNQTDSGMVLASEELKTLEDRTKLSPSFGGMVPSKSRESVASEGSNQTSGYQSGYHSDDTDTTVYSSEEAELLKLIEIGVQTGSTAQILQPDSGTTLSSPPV

Structure (SMILES)	inhibition of growth at 10 µM [1] [%]	inhibition of growth at 10 µM [2] [%]	inhibition of growth at 10 µM [3] [%]	inhibition of growth at 10 µM [4] [%]	inhibition of growth at 10 µM [5] [%]	inhibition of growth at 10 µM [6] [%]	inhibition of growth at 10 µM [7] [%]	inhibition of growth at 10 µM [8] [%]	inhibition of growth at 10 µM [9] [%]	inhibition of growth at 10 µM [10] [%]	inhibition of growth at 10 µM [11] [%]	inhibition of growth at 10 µM [12] [%]	inhibition of growth at 10 µM [13] [%]	inhibition of growth at 10 µM [14] [%]	inhibition of growth at 10 µM [15] [%]	inhibition of growth at 10 µM [16] [%]	inhibition of growth at 10 µM [17] [%]	inhibition of growth at 10 µM [18] [%]	inhibition of growth at 10 µM [19] [%]	inhibition of growth at 10 µM [20] [%]	other results
Cc1nc2c(cnn2-c2ccccc2)c(=O)n1-c1ccc(NC(=O)c2ccc([N+](=O)[O-])cc2)cc1	26.4	38.9	< 15	21.6	18.7	25.4	32.9	< 15	24.6	82.4	50.8	48.2	16.3	26.4	29	56.7	23.1	48.8	66.5	50.6	inhibition of growth at 10 µM [21]: 50.8%; inhibition of growth at 10 µM [22]: 69.3%; inhibition of growth at 10 µM [23]: 63.4%; inhibition of growth at 10 µM [24]: 68.8%; inhibition of growth at 10 µM [25]: 52.5%
Cc1nc2c(cnn2-c2ccccc2)c(=O)n1-c1ccc(NC(=O)c2ccc(Cl)cc2)cc1	28.8	32.3	15.8	28	< 15	16.3	27.5	< 15	24.6	80.3	53.9	53.9	20.3	< 15	17	46.8	20.1	36	72.5	47.2	inhibition of growth at 10 µM [21]: 49.1%; inhibition of growth at 10 µM [22]: 68.5%; inhibition of growth at 10 µM [23]: 30.7%; inhibition of growth at 10 µM [24]: 61.3%; inhibition of growth at 10 µM [25]: 25.3%; IC50 at 72 h [26]: 34.6 µM; IC50 [27]: 10.7 µM; IC50 [28]: 20.1 µM; selectivity ratio [29]: 3.24; selectivity ratio [30]: 1.72; IC50 [31]: 0.2 µM
Cc1ccc(C(=O)Nc2ccc(-n3c(C)nc4c(cnn4-c4ccccc4)c3=O)cc2)cc1	24.6	28.8	< 15	28.8	18.6	17.9	17.2	< 15	26.8	93	58	50.2	< 15	< 15	26.7	52.2	15.2	40.8	65.4	46.5	inhibition of growth at 10 µM [21]: 45.2%; inhibition of growth at 10 µM [22]: 69.5%; inhibition of growth at 10 µM [23]: 65.7%; inhibition of growth at 10 µM [24]: 68.8%; inhibition of growth at 10 µM [25]: 53.7%; IC50 at 72 h [26]: 58.2 µM; IC50 [27]: 16 µM; selectivity ratio [29]: 3.63; IC50 [31]: 0.261 µM
Cc1nc2c(cnn2-c2ccccc2)c(=O)n1-c1ccc(NC(=O)c2ccc(F)cc2)cc1	45.6	36.1	20.1	36.5	< 15	19.6	35.5	18.9	37.1	> 100	68.2	59.9	17.5	20.9	25.6	64.2	21.3	54	82	49.8	inhibition of growth at 10 µM [21]: 43.8%; inhibition of growth at 10 µM [22]: 69.8%; inhibition of growth at 10 µM [23]: 94.6%; inhibition of growth at 10 µM [24]: 72.8%; inhibition of growth at 10 µM [25]: 65.2%; IC50 at 72 h [26]: 22.8 µM; IC50 [27]: 3.34 µM; IC50 [28]: 4.79 µM; selectivity ratio [29]: 6.81; selectivity ratio [30]: 4.75; IC50 [31]: 0.063 µM; Activity [32]: 52.86%; Activity [33]: 38.02%; fold change (FC) [34]: 1.53
Cc1nc2c(cnn2-c2ccccc2)c(=O)n1-c1ccc(NC(=O)c2ccccc2)cc1	27.9	20.7	< 15	25.2	19.8	23.6	43.2	< 15	23.6	76.2	46.9	53.2	20.4	18.9	24.3	47.1	28.9	39.1	72.4	45.5	inhibition of growth at 10 µM [21]: 44.7%; inhibition of growth at 10 µM [22]: 65.7%; inhibition of growth at 10 µM [23]: 68.1%; inhibition of growth at 10 µM [24]: 66.8%; inhibition of growth at 10 µM [25]: 49.5%; IC50 at 72 h [26]: 55.5 µM; IC50 [27]: 27 µM; IC50 [28]: 35.5 µM; selectivity ratio [29]: 2.05; selectivity ratio [30]: 1.56; IC50 [31]: 0.178 µM
